Active and inactive are the calls of the source. The calls are words filed in the database; no cut-off is given here.
Columns and labels:
[1] = target: Sodium-dependent serotonin transporter (Rattus norvegicus) (UniProt P31652); test: Displacement of [3H]-citalopram from SERT in rat cortical membranes at 10 uM after 60 mins; assay type: cell membranes; conditions: Membrane
Procedure, shortened: (§1)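 Frozen rat cortical membranes (washed pellets) in 50 mM Tris-HCl pH 7.4 with 120 mM NaCl and 5 mM KCl, incubated with [3H]citalopram with or without compound. Nonspecific binding defined with 10 µM (S)-citalopram. Bound radioactivity measured by filtration and scintillation counting. Mean ± S.E.M. of replicates; Student's t test vs vehicle.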

[2] = target: Sodium-dependent serotonin transporter (Rattus norvegicus) (UniProt P31652); test: Increase of [3H]-citalopram binding to SERT in rat cortical membranes after 60 mins; assay type: cell membranes; conditions: Membrane; procedure, shortened: as §1
[3] = target: Sodium-dependent dopamine transporter (Rattus norvegicus, UniProt P23977); test: Displacement of [3H]-WIN35428 from DAT in rat striatal membranes after 90 mins; assay type: cell membranes, Membrane
Chain of Sodium-dependent dopamine transporter (P23977 whole entry): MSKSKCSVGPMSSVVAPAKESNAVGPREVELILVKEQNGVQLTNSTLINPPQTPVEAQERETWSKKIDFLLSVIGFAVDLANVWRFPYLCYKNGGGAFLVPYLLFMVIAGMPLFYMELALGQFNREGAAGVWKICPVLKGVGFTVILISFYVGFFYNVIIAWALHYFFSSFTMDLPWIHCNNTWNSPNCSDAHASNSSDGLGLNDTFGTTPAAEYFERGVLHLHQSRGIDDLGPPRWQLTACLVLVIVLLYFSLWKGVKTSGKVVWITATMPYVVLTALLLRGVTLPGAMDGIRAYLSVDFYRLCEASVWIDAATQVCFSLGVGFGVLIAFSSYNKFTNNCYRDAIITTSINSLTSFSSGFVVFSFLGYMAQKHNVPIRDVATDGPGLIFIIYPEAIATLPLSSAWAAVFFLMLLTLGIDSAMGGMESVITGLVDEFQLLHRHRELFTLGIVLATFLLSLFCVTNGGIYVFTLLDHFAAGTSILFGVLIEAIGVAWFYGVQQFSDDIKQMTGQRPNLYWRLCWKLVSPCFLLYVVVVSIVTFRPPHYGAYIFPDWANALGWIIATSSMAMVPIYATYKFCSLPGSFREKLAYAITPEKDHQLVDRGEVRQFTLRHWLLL
Procedure, shortened: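 Frozen rat striatal membranes in 50 mM Tris-HCl pH 7.4 with 120 mM NaCl and 5 mM KCl, incubated 90 min at 4 °C with 2 nM [3H]WIN 35,428. Nonspecific binding defined with 3 µM nomifensine. Stopped by rapid filtration on albumin-presoaked GF/B filters, then scintillation counting.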

[4] = target: Sodium-dependent serotonin transporter (Rattus norvegicus, UniProt P31652); test: Displacement of [3H]-citalopram from SERT in rat cortical membranes after 60 mins; assay type: cell membranes, Membrane; procedure, shortened: as §1
Chain of Sodium-dependent serotonin transporter (P31652 whole entry): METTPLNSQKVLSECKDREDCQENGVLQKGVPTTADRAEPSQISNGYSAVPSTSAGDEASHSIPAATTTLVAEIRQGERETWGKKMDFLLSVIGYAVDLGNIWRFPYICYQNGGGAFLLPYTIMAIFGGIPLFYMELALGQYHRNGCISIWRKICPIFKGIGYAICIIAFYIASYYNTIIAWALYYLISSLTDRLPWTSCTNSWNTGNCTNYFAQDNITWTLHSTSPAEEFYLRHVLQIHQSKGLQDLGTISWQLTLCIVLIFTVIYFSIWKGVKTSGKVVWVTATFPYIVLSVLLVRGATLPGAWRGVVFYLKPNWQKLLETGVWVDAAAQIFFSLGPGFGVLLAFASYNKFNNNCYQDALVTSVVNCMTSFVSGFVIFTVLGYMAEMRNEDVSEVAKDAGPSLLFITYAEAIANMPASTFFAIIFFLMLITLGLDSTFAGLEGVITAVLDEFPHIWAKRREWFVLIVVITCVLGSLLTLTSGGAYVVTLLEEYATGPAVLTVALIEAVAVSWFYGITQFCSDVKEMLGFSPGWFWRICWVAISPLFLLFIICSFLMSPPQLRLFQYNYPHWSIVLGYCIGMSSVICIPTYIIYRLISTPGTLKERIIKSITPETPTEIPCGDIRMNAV

[5] = target: Sodium-dependent serotonin transporter (Rattus norvegicus) (UniProt P31652); test: Increase of [3H]paroxetine binding to SERT in rat cortical membranes at 10 uM after 60 mins; assay type: cell membranes; conditions: Membrane
Procedure, shortened: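 Saturation binding in rat cortical membranes (Tris-HCl 50 mM pH 7.4, 120 mM NaCl, 5 mM KCl) at varied [3H]paroxetine concentrations, with or without 10 µM compound. Specific binding by scintillation counting. Mean ± SD of 4 replicates. One-site hyperbola fit gave Bmax and Kd.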

[6] = target: Sodium-dependent serotonin transporter (Rattus norvegicus) (UniProt P31652); test: Increase of SERT-mediated [3H]-5HT uptake in rat brain cortex synaptosomes at 10 uM after 7 mins by scintillation counting; assay type: subcellular
Procedure, shortened: (§2)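 Rat cortex P2 synaptosomes from 0.32 M sucrose homogenate, resuspended in HEPES-buffered saline pH 7.4 with glucose, ascorbate and pargyline. Aliquots equal to 3 mg tissue preincubated 7 min at 35 °C with compound. Uptake then ran 5 min after adding 100 nM [3H]5-HT, stopped by filtration, and counted by scintillation. Nonspecific uptake defined with 10 µM (S)-citalopram.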

[7] = target: Sodium-dependent serotonin transporter (Rattus norvegicus) (UniProt P31652); test: Increase of SERT-mediated [3H]-5HT uptake in rat brain cortex synaptosomes after 7 mins by scintillation counting; assay type: subcellular; procedure, shortened: as §2
[8] = target: Sodium-dependent serotonin transporter (Rattus norvegicus) (UniProt P31652); test: Increase of [3H]-citalopram binding to SERT in rat cortical membranes at 10 to 30 uM after 60 mins; assay type: cell membranes; conditions: Membrane; procedure, shortened: as §1
[9] = target: Sodium-dependent serotonin transporter (Rattus norvegicus) (UniProt P31652); test: Increase of [3H]-citalopram binding to SERT in rat cortical membranes at 10 uM after 60 mins; assay type: cell membranes; conditions: Membrane; procedure, shortened: as §1
[10] = target: Sodium-dependent serotonin transporter (Rattus norvegicus) (UniProt P31652); test: Increase of SERT-mediated [3H]-5HT uptake in rat brain cortex synaptosomes at 10 to 30 uM after 7 mins by scintillation counting; assay type: subcellular; procedure, shortened: as §2
[11] = target: Sodium-dependent serotonin transporter (Rattus norvegicus) (UniProt P31652); test: Increase of [3H]-citalopram binding to SERT in rat cortical membranes at 3 to 30 uM after 60 mins; assay type: cell membranes; conditions: Membrane; procedure, shortened: as §1
[12] = target: Sodium-dependent serotonin transporter (Rattus norvegicus) (UniProt P31652); test: Increase of SERT-mediated [3H]-5HT uptake in rat brain cortex synaptosomes at 3 to 100 uM after 7 mins by scintillation counting; assay type: subcellular; procedure, shortened: as §2

Chain of Sodium-dependent serotonin transporter (Rattus norvegicus) (P31652 whole entry): as above

Compound | inhibition [1] | also measured
C#CCOC1=NO[C@]2(C1)C[C@H]1CC[C@@H](C2)N1 | inactive | 
CN1O[C@]2(CC1=O)C[C@H]1CC[C@@H](C2)N1C | inactive | Activity [2]: inactive
CCOC(=O)C1=NO[C@]2(C1)C[C@H]1CC[C@@H](C2)N1C | inactive | 
c1ccc(COC2=NO[C@]3(C2)C[C@H]2CC[C@@H](C3)N2)cc1 | inactive | IC50 [3]: 5 µM
C#CCOC1=NO[C@]2(C1)C[C@H]1CC[C@@H](C2)N1C | inactive | 
CN1[C@@H]2CC[C@H]1C[C@@]1(CC(CO)=NO1)C2 | inactive | 
CCOC1=NO[C@]2(C1)C[C@H]1CC[C@@H](C2)[N+]1(C)C | inactive | IC50 [3]: 5 µM
C#CCOC1=NO[C@]2(C1)C[C@H]1CC[C@@H](C2)[N+]1(C)C | inactive | 
C[N+]1(C)[C@@H]2CC[C@H]1C[C@@]1(CC(Br)=NO1)C2 | inactive | 
C[N+]1(C)[C@@H]2CC[C@H]1C[C@@]1(CC(CO)=NO1)C2 | inactive | 
CN1[C@@H]2CC[C@H]1C[C@@]1(CC(Br)=NO1)C2 | inactive | 
CCOC(=O)C1=NO[C@]2(C1)C[C@H]1CC[C@@H](C2)[N+]1(C)C | inactive | 
CCOC1=NO[C@]2(C1)C[C@H]1CC[C@@H](C2)N1 | inactive | IC50 [3]: 5 µM
CN1O[C@]2(CC1=O)C[C@H]1CC[C@@H](C2)N1 |  | IC50 [4]: 5 µM
C[N+]1(C)[C@@H]2CC[C@H]1C[C@@]1(CC(OCc3ccccc3)=NO1)C2 | inactive | 
CN1[C@@H]2CC[C@H]1C[C@@]1(CC(=O)NO1)C2 | inactive | 
CN1[C@@H]2CC[C@H]1C[C@@]1(CC(OCc3ccccc3)=NO1)C2 | inactive | 
O=C1C[C@]2(C[C@H]3CC[C@@H](C2)N3)ON1 | inactive | IC50 [3]: 5 µM
COC1=NO[C@]2(C1)C[C@H]1CC[C@@H](C2)N1C | inactive | Activity [5]: Active; Activity [6]: 30%; Activity [2]: Dose-dependent effect; Activity [7]: Dose-dependent effect; Activity [8]: Active; Activity [9]: 25%; Activity [10]: Active
COC1=NO[C@]2(C1)C[C@H]1CC[C@@H](C2)[N+]1(C)C | inactive | 
BrC1=NO[C@]2(C1)C[C@H]1CC[C@@H](C2)N1 | inactive | 
CCOC1=NO[C@]2(C1)C[C@H]1CC[C@@H](C2)N1C | inactive | Activity [11]: Active; IC50 [3]: 5 µM; Activity [12]: Active; Activity [9]: 11%
COC1=NO[C@]2(C1)C[C@H]1CC[C@@H](C2)N1 | inactive | 

Reference: ChEMBL document CHEMBL2157862, “A novel spirocyclic tropanyl-Δ²-isoxazoline derivative enhances citalopram and paroxetine binding to serotonin transporters as well as serotonin uptake” (Bioorg Med Chem, 2012)
